# Results gathered from unrelated publications.
Compound,cell line,test,setting,measurement,result
COc1cc(O)c(C(=O)/C=C/c2ccccc2)c(OC)c1,SPCA1,"cell growth or viability, MTT",,IC50,31.7 µM
Cc1nc(Nc2ncc(C(=O)Nc3c(C)cccc3Cl)s2)cc(N2CCN(CCO)CC2)n1,SK-BR-3,"cell growth or viability, WST-1",72 h,GI50,1.6 µM
N.N.[Cl][Pt][Cl],M109,"cell growth or viability, MTT",,IC50,0.97 µM
OC[C@H](Cc1cccc(O)c1)[C@H](CO)Cc1cccc(O)c1,SPCA1,"cell growth or viability, MTT",,IC50,61.1 µM
Nc1nc(N)c(CNCCc2ccc(F)cc2)c(C2CC2)n1,Vero,"cell growth or viability, SRB",,IC50,> 100 µM
CC1=C(O)C(=O)C=C2C1=CC=C1[C@@]2(C)CC[C@@]2(C)[C@@H]3C[C@](C)(C(=O)O)CC[C@]3(C)CC[C@]12C,SMMC-7721,"cell growth or viability, MTT",20 µM,inhibition,70.6%
C[S+]([O-])CCCCN=C=S (centres unmarked),RAW264.7,"NO release, inhibitor, Griess","10 µM, LPS-stimulated",inhibition,91.6%
COc1cc2oc3cc(O)c(OC)c(CC=C(C)C)c3c(=O)c2c(O)c1CC=C(C)C,22Rv1,cell growth or viability,48 h,IC50,27.1 µM
Nc1nc(N)c(CNCCc2ccccc2F)c(C2CC2)n1,Vero,"cell growth or viability, SRB",,IC50,> 100 µM
N.N.[Cl][Pt][Cl],SMMC-7721,"cell growth or viability, MTT",48 h,IC50,6.43 µM
Nc1nc(N)c(CNCCc2ccc(Cl)cc2)c(C2CC2)n1,Vero,"cell growth or viability, SRB",,IC50,70 µM
COc1cccc2c1C(=O)c1c(O)c3c(c(O)c1C2=O)C[C@@](O)(C(=O)CO)C[C@@H]3O[C@H]1C[C@H](N)[C@H](O)[C@H](C)O1,SPCA1,"cell growth or viability, MTT",,IC50,30 µM
N.N.[Cl][Pt][Cl],CD4,cell growth or viability,72 h,IC50,2.2 µg/mL
O=C(CC(=O)c1ccccc1)c1ccccc1,HL-60,"cell growth or viability, resazurin","72 h, dark",IC50,15.5 µM
